Measurements reported in ChEMBL document CHEMBL4020840, “Synthesis and Biological Evaluation of Selenium-Containing 4-Anilinoquinazoline Derivatives as Novel Antimitotic Agents” (J Med Chem, 2018).

Key:
[1] = tested on: A549; experiment: Induction of apoptosis in human A549 cells assessed as early apoptotic cells at 4 nM after 24 hrs by Annexin V-FITC/propidium iodide staining based flow cytometry (reference value: 0.98%); assay type: functional
[2] = tested on: MDA-MB-231; experiment: Growth inhibition of human MDA-MB-231 cells after 48 hrs by MTT assay; assay type: functional, cell-based; settings: MDA-MB-231, 48 h
Summary of the method: (§1)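 MTT assay: log-phase cells plated at 5 × 10³/well for 24 h, then exposed to a range of test concentrations for 48 h. MTT (5 mg/mL) added for 4 h, formazan dissolved in DMSO, absorbance read at 570 nm. IC50 is the concentration giving 50% growth inhibition, from dose-response curves; at least three independent experiments, mean ± SE.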

[3] = tested on: A549; experiment: Induction of apoptosis in human A549 cells assessed as necrotic cells at 2 nM after 24 hrs by Annexin V-FITC/propidium iodide staining based flow cytometry (reference value: 0.10%); assay type: functional
[4] = tested on: A549; experiment: Induction of apoptosis in human A549 cells assessed as necrotic cells at 4 nM after 24 hrs by Annexin V-FITC/propidium iodide staining based flow cytometry (reference value: 0.10%); assay type: functional
[5] = tested on: L02; experiment: Antiproliferative activity against human LO2 cells after 48 hrs by MTT assay; assay type: cell-based; settings: L02, 48 h; summary of the method: as §1
[6] = tested on: A549; experiment: Induction of apoptosis in human A549 cells assessed as late apoptotic cells at 2 nM after 24 hrs by Annexin V-FITC/propidium iodide staining based flow cytometry (reference value: 0.08%); assay type: functional
[7] = Selectivity index, ratio of IC50 for human LO2 cells to IC50 for human A549 cells; assay type: functional
Summary of the method: (§2)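 MTT assay in normal cells and A549: seeding at 5 × 10³ cells/well for 24 h, 48 h compound exposure, then 5 mg/mL MTT for 4 h, DMSO solubilisation and absorbance at 570 nm. IC50 values came from dose–response curves of at least three independent experiments. Selectivity ratio = IC50 in normal cells / IC50 in A549.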

[8] = Resistance factor, ratio of IC50 for human A549/CDDP cells to IC50 for human A549 cells; assay type: functional
Summary of the method: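 MTT assay: log-phase cells were seeded at 5 × 10³/well for 24 h, then exposed to a concentration series for 48 h. MTT (5 mg/mL) was added for 4 h, formazan was dissolved in DMSO, and A570 was read. IC50 values came from dose–response curves of at least three independent experiments. Resistance factor = IC50 in the resistant line / IC50 in the parental sensitive line.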

[9] = tested on: A549; experiment: Induction of apoptosis in human A549 cells assessed as live cells at 4 nM after 24 hrs by Annexin V-FITC/propidium iodide staining based flow cytometry (reference value: 98.84%); assay type: functional
[10] = Inhibition of porcine brain tubulin polymerization measured every 60 secs for 90 mins by DAPI staining based fluorescence assay; set-up: species or system Sus scrofa
Summary of the method: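 Purified tubulin was tested in a kit assay. Final buffer: 80 mM PIPES sesquisodium (pH 6.9), 2.0 mM MgCl₂, 0.5 mM EGTA, 1 mM GTP, 10.2% glycerol. Compound (0.1–10 μM) was prewarmed at 37 °C for 1 min before tubulin was added. DAPI reporter fluorescence (ex 340 / em 410 nm) was read every 60 s for 90 min. Area under the curve gave percent inhibition versus control and the IC50.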

[11] = tested on: A549; experiment: Induction of apoptosis in human A549 cells assessed as live cells at 2 nM after 48 hrs by Annexin V-FITC/propidium iodide staining based flow cytometry (reference value: 98.49%); assay type: functional
[12] = tested on: A549; experiment: Induction of mitochondrial membrane disruption in human A549 cells assessed as cells with mitochondrial membrane potential loss at 4 nM after 48 hrs by JC1 staining based flow cytometry (reference value: 0.82%); assay type: functional
[13] = Growth inhibition of human HepG2/DOX cells after 48 hrs by MTT assay; assay type: functional, cell-based; summary of the method: as §1
[14] = tested on: A549; experiment: Induction of mitochondrial membrane disruption in human A549 cells assessed as cells with mitochondrial membrane potential loss at 2 nM after 48 hrs by JC1 staining based flow cytometry (reference value: 0.82%); assay type: functional
[15] = tested on: HeLa; experiment: Antiproliferative activity against human HeLa cells after 48 hrs by MTT assay; assay type: functional, cell-based; summary of the method: as §1
[16] = tested on: A549; experiment: Induction of mitochondrial membrane disruption in human A549 cells assessed as cells with intact mitochondrial membrane at 4 nM after 48 hrs by JC1 staining based flow cytometry (reference value: 99.13%); assay type: functional
[17] = tested on: A549; experiment: Induction of apoptosis in human A549 cells assessed as necrotic cells at 2 nM after 48 hrs by Annexin V-FITC/propidium iodide staining based flow cytometry relative to control; assay type: functional
[18] = tested on: A549; experiment: Cell cycle arrest in human A549 cells assessed as accumulation at G2/M phase at 4 nM after 12 hrs by propidium iodide staining based flow cytometry (reference value: 10.13%); assay type: functional
Summary of the method: (§3)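 A549 seeded in six-well plates at 3 × 10⁵ cells/well and treated for 12 or 24 h; vehicle 0.01% DMSO. Cells fixed overnight in ice-cold 70% ethanol, treated with RNase A at 37 °C for 30 min, then stained with PI at 4 °C for 30 min. About 10 000 events acquired by flow cytometry at 488 nm; three experiments.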

[19] = tested on: A549; experiment: Induction of apoptosis in human A549 cells assessed as early apoptotic cells at 2 nM after 48 hrs by Annexin V-FITC/propidium iodide staining based flow cytometry (reference value: 1.48%); assay type: functional
[20] = tested on: A549; experiment: Induction of apoptosis in human A549 cells assessed as late apoptotic cells at 4 nM after 24 hrs by Annexin V-FITC/propidium iodide staining based flow cytometry (reference value: 0.08%); assay type: functional
[21] = Selectivity index, ratio of IC50 for human BJ cells to IC50 for human A549 cells; assay type: functional; summary of the method: as §2
[22] = tested on: MGC-803; experiment: Antiproliferative activity against human MGC803 cells after 48 hrs by MTT assay; assay type: functional, cell-based; settings: MGC-803, 48 h; summary of the method: as §1
[23] = Antiproliferative activity against HLF after 48 hrs by MTT assay; assay type: cell-based; settings: Homo sapiens; summary of the method: as §1
[24] = tested on: A549; experiment: Induction of mitochondrial membrane disruption in human A549 cells assessed as cells with intact mitochondrial membrane at 8 nM after 48 hrs by JC1 staining based flow cytometry (reference value: 99.13%); assay type: functional
[25] = tested on: HepG2; experiment: Growth inhibition of human HepG2 cells after 48 hrs by MTT assay; assay type: functional, cell-based; settings: HepG2, 48 h; summary of the method: as §1
[26] = tested on: A549; experiment: Cell cycle arrest in human A549 cells assessed as accumulation at G2/M phase at 4 nM after 24 hrs by propidium iodide staining based flow cytometry (reference value: 10.13%); assay type: functional; summary of the method: as §3
[27] = tested on: RKO; experiment: Growth inhibition of human RKO cells after 48 hrs by MTT assay; assay type: functional, cell-based; summary of the method: as §1
[28] = tested on: A549; experiment: Growth inhibition of human A549 cells after 48 hrs by MTT assay; assay type: functional, cell-based; settings: A549, 48 h
[29] = tested on: A549; experiment: Induction of apoptosis in human A549 cells assessed as late apoptotic cells at 4 nM after 48 hrs by Annexin V-FITC/propidium iodide staining based flow cytometry (reference value: 0.03%); assay type: functional
[30] = tested on: A549; experiment: Induction of apoptosis in human A549 cells assessed as early apoptotic cells at 4 nM after 48 hrs by Annexin V-FITC/propidium iodide staining based flow cytometry (reference value: 1.48%); assay type: functional
[31] = tested on: A549; experiment: Induction of apoptosis in human A549 cells assessed as early apoptotic cells at 2 nM after 24 hrs by Annexin V-FITC/propidium iodide staining based flow cytometry (reference value: 0.98%); assay type: functional

SMILES: C[Se]c1ccc(N(C)c2nc(C)nc3ccccc23)cc1
- Activity [1]: 26.51%
- IC50 [2]: 4 nM
- Activity [3]: 0.9%
- Activity [4]: 2.28%
- IC50 [5]: 19 nM
- Activity [6]: 3.82%
- Ratio IC50 [7]: 9.5
- Ratio IC50 [8]: 4.09
- Activity [9]: 64.86%
- IC50 [10]: 1890 nM
- Activity [11]: 49.81%
- Activity [12]: 42.83%
- IC50 [13]: 8 nM
- Activity [14]: 15.85%
- IC50 [15]: 3 nM
- Activity [16]: 56.98%
- Activity [17]: 3.19%
- Activity [18]: 67.1%
- Activity [19]: 26.51%
- Activity [20]: 6.35%
- Ratio IC50 [21]: 9.5
- IC50 [22]: 7 nM
- IC50 [23]: 20 nM
- Activity [24]: 36.52%
- IC50 [25]: 4 nM
- Activity [26]: 87.16%
- IC50 [27]: 4 nM
- IC50 [28]: 2 nM
- Activity [29]: 28.75%
- Activity [30]: 54.14%
- Activity [31]: 16.35%
